Laboratory results published in PMC11842817 (Nature Communications, 2025).
Where “and” joins values, the source holds several entries; their conditions need not be identical. Equal entries are not always repeated. Entries after “also recorded” stand apart in the source; their conditions may differ.

Columns and labels:
SyoA [1] = target: T1, SyoA (Amycolatopsis thermoflava, UniProt A0AAX7FLX8); experiment: In vitro H2O2-driven; type: biochemical, Amycolatopsis thermoflava N1165; settings: 1 µM SyoA; for concentration of demethylated aromatic product (individual replicates): 10 mM H2O2, 0.5 mM syringol; for concentration of demethylated aromatic product (individual replicates) / concentration of demethylated aromatic product (mean of 3 replicates): 0.5 mM syringaldehyde or 2 mM 4-methylsyringol, 30 °C, 60 min; for total turnover number (TTN): 10 mM H2O2, 60 min; for concentration of demethylated aromatic product (mean of 3 replicates): 50 mM Tris pH 7.5, 10 mM H2O2, 0.5 mM syringol
T1 sequence (A0AAX7FLX8 1-412): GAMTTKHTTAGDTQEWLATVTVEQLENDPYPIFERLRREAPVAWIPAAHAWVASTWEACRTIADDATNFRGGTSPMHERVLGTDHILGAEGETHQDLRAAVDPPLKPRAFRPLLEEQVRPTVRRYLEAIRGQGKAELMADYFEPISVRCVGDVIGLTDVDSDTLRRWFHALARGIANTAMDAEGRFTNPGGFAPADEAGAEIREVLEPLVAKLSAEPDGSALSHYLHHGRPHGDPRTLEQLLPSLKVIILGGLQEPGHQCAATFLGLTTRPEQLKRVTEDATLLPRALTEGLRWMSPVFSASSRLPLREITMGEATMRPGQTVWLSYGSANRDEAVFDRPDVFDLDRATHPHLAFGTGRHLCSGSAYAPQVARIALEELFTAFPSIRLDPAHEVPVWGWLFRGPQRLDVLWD
In short: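 SyoA expressed in E. coli BL21(DE3) and purified by Ni affinity then anion exchange. Enzyme at 1 µM in 50 mM Tris pH 7.5 with 0.5–2 mM test compound (from DMSO stock), preincubated 2 min at 30 °C. Started with 10 mM H2O2 and run 60 min at 30 °C, then quenched with catalase; triplicate. Products quantified by C18 HPLC (20–95% MeCN/0.1% TFA, 254 nm) against internal-standard calibration (20–500 µM), or by GC-MS after ethyl acetate extraction.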

[2] = tested on: GcoA mutants (GcoAEE, GcoAQT, GcoAET) with GcoB; experiment: In vitro NADH/O2-driven; type: biochemical, Amycolatopsis thermoflava
In short: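 GcoA mutants at 0.5 µM with 1 µM GcoB and 100 µg/mL catalase in oxygenated 50 mM Tris pH 7.5 at 30 °C. About 320 µM NADH added first to record background oxidation. Started with 1 mM test compound; A340 followed for about 10 min, then left about 1 h at room temperature. No-P450 controls included. Products analysed by C18 HPLC at 254 nm.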

[3] = tested on: GcoA mutants (GcoAEE, GcoAQT, GcoAET); experiment: UV-Vis substrate binding analysis of I-helix mutants; parameters: species or system Amycolatopsis thermoflava
[4] = tested on: GcoA mutants (GcoAEE, GcoAQT, GcoAET); experiment: In vitro H2O2-driven O-demethylation by I-helix mutants, HPLC; type: biochemical, Amycolatopsis thermoflava; settings: mutation of Gln248 and/or Glu249, 20 mM H2O2
In short: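 GcoA mutants carried N-terminal His6-TEV tags, were expressed in E. coli BL21(DE3) and purified by Ni affinity. Reactions used 1 µM enzyme in 50 mM Tris pH 7.5 with 0.5–2 mM test compound, preincubated 2 min at 30 °C. Started with 20 mM H2O2 and run 60 min at 30 °C, then catalase-quenched; triplicate. Products quantified by C18 HPLC at 254 nm against calibration curves.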

SyoA [5] = target: T1, SyoA; experiment: Substrate binding affinity; parameters: species or system Amycolatopsis thermoflava N1165; settings: 50 mM potassium phosphate pH 7.4, n = 3, hyperbolic fit
In short: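 SyoA at about 2–8 µM in 50 mM potassium phosphate pH 7.4 titrated with test compound from 1, 10 or 100 mM DMSO stocks (at most 10 µL per stock). Difference spectra recorded from 300–600 nm until no further shift. Peak-to-trough ΔA taken at 390−419, 500−419 or 500−570 nm depending on ligand, then fitted to a hyperbolic equation for KD; triplicate titrations.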

SyoA/SyoB = experiment: In vitro NADH/O2-driven; type: biochemical, Amycolatopsis thermoflava N1165; settings: ~320 μM NADH; for O-demethylation by reconstituted SyoA/SyoB monooxygenase system: 1 μM SyoA, 1 μM SyoB, 1 mM substrate, 30 °C
In short: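 Reconstituted system of 1 µM SyoA, 1 µM His-tagged SyoB and 100 µg/mL catalase in oxygenated 50 mM Tris pH 7.5 at 30 °C. Background NADH (about 320 µM) oxidation recorded first. Started with 1 mM test compound from DMSO stock; A340 (ε 6.22 mM−1 cm−1) monitored about 10 min, then about 1 h at room temperature for full NADH use. No-P450 controls included. Products analysed by HPLC.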

SyoA [6] = target: T1, SyoA; experiment: UV-Vis spin-state shift / substrate binding analysis; parameters: species or system Amycolatopsis thermoflava N1165; settings: ligand titrated until Soret band stopped shifting
In short: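 SyoA at about 3 µM in 50 mM Tris pH 7.5 received test compound in 1 µL aliquots from 100 mM DMSO stock. Spectra recorded from 600–250 nm until no further shift. Spin-state change read from the Soret band (417 nm) or the Q-bands (568 and 535 nm).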

[7] = tested on: SyoA mutants (SyoAEE, SyoAQT, SyoAET); experiment: UV-Vis substrate binding analysis of I-helix mutants; parameters: species or system Amycolatopsis thermoflava N1165
[8] = tested on: SyoA mutants (SyoAEE, SyoAQT, SyoAET); experiment: In vitro H2O2-driven O-demethylation by I-helix mutants, HPLC; type: biochemical, Amycolatopsis thermoflava N1165; settings: mutation of Gln252 and/or Glu253
In short: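 SyoA I-helix mutants expressed in E. coli BL21(DE3) and purified by Ni affinity only. Enzyme at 1 µM in 50 mM Tris pH 7.5 with 0.5–2 mM test compound, preincubated 2 min at 30 °C. Started with 10 mM H2O2 and run 60 min at 30 °C, then catalase-quenched; triplicate. Products quantified by C18 HPLC at 254 nm with internal standard and product calibration curves.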

Row | concentration of demethylated aromatic product (individual replicates) (SyoA [1]) | Kd (SyoA [5]) [µM] | total turnover number (TTN) (SyoA [1]) | concentration of demethylated aromatic product (mean of 3 replicates) (SyoA [1]) [µM] | Compound | O-demethylation by reconstituted SyoA/SyoB monooxygenase system (SyoA/SyoB) | also measured
1 | 155 µM and 125 µM and 146 µM |  |  |  | COc1cccc(O)c1O [1b, 3-methoxycatechol] |  | 
2 | 802 µM and 822 µM and 762 µM |  |  |  | COc1cc(C)cc(O)c1O [2a, 3-methoxy-5-methylbenzene-1,2-diol] |  | 
3 | 332 µM and 314 µM and 279 µM |  |  |  | COc1cc(C=O)cc(O)c1O [3a, 5-hydroxyvanillin] |  | 
4 |  |  |  |  | COc1ccccc1O [guaiacol] |  | monooxygenase activity compared to wild type ([2]; GcoAEE): significant reduction in the monooxygenase activity; monooxygenase activity compared to wild type ([2]; GcoAET): significant reduction in the monooxygenase activity; monooxygenase activity compared to wild type ([2]; GcoAQT): complete loss in activity; substrate binding to mutants (UV-Vis) [3]: not drastically impacted by the mutations; hydrogen peroxide driven O-demethylation by mutants compared to wild type [4]: loss of peroxygenase activity
5 |  | 341 ± 25 | 308 | 308 ± 27 | COc1cc(C=O)cc(OC)c1O [syringaldehyde] | did not O-demethylate; also recorded: no O-demethylation | 
6 |  | 16 ± 1 | 142 | 142 ± 15 | COc1cccc(OC)c1O [syringol] | did not O-demethylate; also recorded: no O-demethylation | shift to the HS (high-spin) form using the Soret band (SyoA [6]): ~ 70%; NADH consumption in reaction containing SyoA, SyoB and substrate (SyoA/SyoB; monitored at 340 nm): NADH was consumed; substrate consumed (SyoA [1]; over 60 min, 10 mM H2O2): ~ 65%; substrate binding to mutants (UV-Vis) [7]: not drastically impacted by the mutations; hydrogen peroxide driven O-demethylation by mutants compared to wild type [8]: loss of peroxygenase activity
